According to ChEMBL document CHEMBL1135406, “Distribution of furamidine analogues in tumor cells: influence of the number of positive charges” (J Med Chem, 2002):

Test system: B16
Experiment: Drug concentration required to inhibit B16 cell growth by 50% after 72 hours of incubation
Assay type: functional, cell-based
Conditions: Mus musculus, B16, 72 h
Procedure, shortened: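 B16 murine melanoma cells grown in DMEM-glutaMAX with 10% FBS, penicillin and streptomycin, 37 °C, 5% CO2; harvested by trypsinization and plated 20 h before dosing. 2 × 10⁴ exponentially growing cells per well exposed to a range of drug concentrations for 72 h at 37 °C; MTS added for a further 3 h; absorbance read at 492 nm; IC50 = 50% growth inhibition.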

| Compound | IC50 |
| --- | --- |
| N=C(N)c1ccc2[nH]c(-c3ccc(-c4ccc(N)cc4)o3)nc2c1 | > 100 µM |
| CN(C)CCC/N=C(\N)c1ccc(-c2ccc(-c3nc4cc(/C(N)=N/CCCN(C)C)ccc4[nH]3)o2)cc1 | > 100 µM |
| N=C(N)c1ccc(-c2ccc(-c3ccc(C(=N)N)cc3)o2)cc1 [FURAMIDINE] | 9.2 µM |
| COc1ccc(-c2ccc(-c3ccc(C4=NCCN4)cc3)o2)cc1 | 1.7 µM |
| N=C(N)c1ccc(-c2ccc(-c3nc4ccccc4[nH]3)o2)cc1 | 51.4 µM |
| CN(C)CCC/N=C(\N)c1ccc(-c2ccc(-c3ccc(/C(N)=N/CCCN(C)C)cc3)o2)cc1 | 2.5 µM |
| N=C(N)c1ccc(-c2ccc(-c3nc4cc(C(=N)N)ccc4[nH]3)o2)cc1 | 43.2 µM |
| c1cc(-c2ccc(-c3ccc(C4=NCCN4)cc3)o2)ccc1C1=NCCN1 | 1.1 µM |
| c1ccc2[nH]c(-c3ccc(-c4ccc(C5=NCCN5)cc4)o3)nc2c1 | 8.6 µM |
| COc1ccc(-c2ccc(-c3ccc(C(=N)N)cc3)o2)cc1 | 3.5 µM |
| CN(C)CCCC(=O)Nc1ccc(-c2ccc(-c3ccc(NC(=O)CCCN(C)C)cc3)o2)cc1 | 2.3 µM |
